The record followed here is ChEMBL document CHEMBL2412965, “Macrocyclic biphenyl tetraoxazoles: synthesis, evaluation as G-quadruplex stabilizers and cytotoxic activity” (Bioorg Med Chem, 2013).

Series [1] relates to Salmonidae. Briefly: Binding affinity to salmon testes duplex DNA assessed as thermal transition temperature at 15 uM preincubated for 5 mins at 90 degC followed by cooling at room temperature measured after 4 hrs by UV spectrophotometric analysis in presence of 150 mM K+ (reference value: 86.1 degC). In outline:
(§1)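 Salmon testes duplex DNA melting with ligand at 15 μM in 1 cm quartz cells. Buffer was 10 mM potassium phosphate, pH 7.5, with KCl added to give 50 mM K+ (32 mM KCl) or 150 mM K+ (132 mM KCl). Absorbance was read at 260 nm, temperature raised in 0.5 °C increments with 1 min equilibration and 5 s averaging. Ttran was taken from the first-derivative maximum.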

Series [2] deals with Salmonidae. Briefly: Binding affinity to salmon testes duplex DNA assessed as thermal transition temperature at 15 uM preincubated for 5 mins at 90 degC followed by cooling at room temperature measured after 4 hrs by UV spectrophotometric analysis in presence of 50 mM K+ (reference value: 78.2 degC). The essentials:
as §1

The species named for series [3] is Homo sapiens. As to the kind of experiment: Binding affinity to human d(TTAGGG)4 assessed as thermal transition temperature at 20 uM preincubated for 5 mins at 90 degC followed by cooling at room temperature measured after 4 hrs by UV spectrophotometric analysis in presence of 150 mM K+ (reference value: 63.1 degC). In outline: (§2)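 UV melting of human telomeric d(TTAGGG)4 at 5 μM strand (120 μM nucleotide), with ligand at 20 μM. Before use, DNA was heated 5 min at 90 °C and cooled slowly to room temperature over 4 h. Buffer was 10 mM potassium phosphate, pH 7.5, with KCl added to give 50 mM K+ (32 mM KCl) or 150 mM K+ (132 mM KCl). Absorbance was read at 295 nm in 0.5 °C steps with 1 min equilibration. Ttran was taken from the first-derivative minimum.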

The species named for series [4] is Homo sapiens. As to the kind of experiment: Binding affinity to human d(TTAGGG)4 assessed as thermal transition temperature at 20 uM preincubated for 5 mins at 90 degC followed by cooling at room temperature measured after 4 hrs by UV spectrophotometric analysis in presence of 50 mM K+ (reference value: 55.3 degC). The essentials:
as §2

The nature of series [5]: Cytotoxicity against human KBH5.0 cells overexpressing BCRP after 4 days by MTT assay. Type of series: functional, cell-based. As to conditions: KBH5.0 cell, 96 h. The essentials:
(§3)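 Cells were grown in suspension in RPMI with 10% heat-inactivated FBS, 2 mM L-glutamine, penicillin and streptomycin at 37 °C, 5% CO2. Drug exposure was continuous for 4 days across a concentration range, with a drug-free control. IC50 came from at least two experiments in six replicate wells.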

A short description of series [6]: Cytotoxicity against human KBV1 cells overexpressing MDR1 after 4 days by MTT assay. The series is classed as functional, cell-based. Conditions: KB-V1, 96 h. The essentials:
as §3
A general note: Tetrazolium assays rely on reduction of a dye to a coloured formazan, in cell work by metabolically active cells.

The nature of series [7]: Cytotoxicity against wild type human KB-3-1 cells after 4 days by MTT assay. As to conditions: KB 3-1, 96 h. The series is classed as functional, cell-based. In outline: as §3
Series [8] can be described thus: Cytotoxicity against human RPMI8402 cells after 4 days by MTT assay. Type of series: functional, cell-based. As to conditions: RPMI 8402, 96 h.
In series [9] the test system is Mus musculus. As to the kind of experiment: Toxicity in athymic nude NCr mouse xenografted with human MDA-MB-435 cells administered as ip for 3 times per week for 4 weeks measured 2 times per week during compound administration. The series is classed as organism-based. As to conditions: in vivo, 672 h. A general note: Xenograft models place foreign cells or tissue in a host animal.

The test system of series [10] is MDA-MB-435. As to the kind of experiment: Antitumor activity against human MDA-MB-435 cells xenografted in athymic nude NCr mouse assessed as tumor growth inhibition at 14 to 31 mg/kg, ip administered 3 times per week for 3 weeks followed by 42 mg/kg, ip dose for 3 times per week for last 10 days measured 2 times per week during compound administration relative to control. The series is classed as functional.

For `CC(C)[C@@H]1NC(=O)c2coc(n2)-c2coc(n2)-c2cccc(c2)-c2cccc(c2)-c2nc(co2)-c2nc(co2)CNC1=O`, the T in [1] came out at 86.2 °C; in series [2], 78.2 °C; in series [3], 67.2 °C; in series [4], 61.7 °C. The half-inhibitory concentration (IC50) – broadly, the point on the concentration scale where inhibition reaches its midpoint – is 10 µM in [5], 6.5 µM in [6] and 5 µM in [7].

For the molecule `NCC[C@@H]1NC(=O)c2coc(n2)-c2coc(n2)-c2cccc(c2)-c2cccc(c2)-c2nc(co2)-c2nc(co2)CNC1=O`, the T worked out at 87.1 °C in series [1], 81.1 °C in [2], 77.7 °C in [3] and 68.2 °C in [4]. Further, the IC50 in series [5] is > 10 µM; in series [6], > 10 µM; in series [8], 7000 nM; in [7] it was 4 µM.

In the case of `CC(C)[C@@H]1NC(=O)c2coc(n2)-c2coc(n2)-c2coc(n2)[C@H](CCN(C)C)NC(=O)c2coc(n2)-c2coc(n2)-c2coc1n2`, the Activity result in [9] is reported as “<= 45 mg kg-1”. For the same molecule, the T/C (as a rule, the ratio of treated to control) in [10] is on record as 21.6%. In addition, the T in [1] is 86.7 °C; in [2], 78.2 °C; in series [3], 92.2 °C; in series [4], 92.7 °C. In addition, the 50% inhibitory concentration (IC50) in series [5] is 0.03 µM; in series [6] it was 5 µM; in series [8], 70 nM.

As to `CN(C)CC[C@@H]1NC(=O)c2coc(n2)-c2coc(n2)-c2cccc(c2)-c2cccc(c2)-c2nc(co2)-c2nc(co2)CNC1=O`, the T amounted to 86.7 °C in series [1], 79.1 °C in series [2], 73.7 °C in series [3] and 63.7 °C in [4]. Moreover, the 50% inhibitory concentration (IC50) in series [5] was > 10 µM; in [6], > 10 µM; in series [8], 6500 nM; in series [7], 3.5 µM.

`O=C1N[C@@H](Cc2ccccc2)C(=O)NCc2coc(n2)-c2coc(n2)-c2cccc(c2)-c2cccc(c2)-c2nc(co2)-c2nc1co2`: the T turned out to be 85.7 °C in [1], 77.2 °C in series [2], 64.7 °C in series [3] and 58.1 °C in series [4]. Moreover, the IC50 in series [5] is > 10 µM; in series [6] it was > 10 µM; in [8], > 10000 nM; in [7], > 10 µM.

Consider `O=C1CNC(=O)c2coc(n2)-c2coc(n2)-c2cccc(c2)-c2cccc(c2)-c2nc(co2)-c2nc(co2)CN1`, for which the T in series [1] worked out at 86.7 °C; in series [2] it was 78.2 °C; in series [3], 67.3 °C; in series [4] it was 60.1 °C. For the same molecule, the concentration for half-maximal inhibition (IC50) in [5] was > 10 µM; in series [6], > 10 µM; in series [8], 2500 nM; in series [7] it was 2.3 µM.

For `CC(C)[C@@H]1NC(=O)c2coc(n2)-c2coc(n2)-c2coc(n2)C/C=C/c2coc(n2)-c2coc(n2)-c2coc1n2`, the T was 86.2 °C in series [1], 78.2 °C in series [2], 93.2 °C in [3] and 92.2 °C in [4]. For the same molecule, the figures for the IC50 in series [5], in series [6] and in series [8] were 0.04 µM, 3.3 µM and 30 nM, respectively.

Regarding `CN(C)CCc1cc2cc(c1)CNC(=O)c1coc(n1)-c1coc(n1)-c1cccc(n1)-c1nc(co1)-c1nc(co1)C(=O)NC2`, the T in series [1] was found to be 86.8 °C; in series [2], 78.7 °C; in series [3] it was 91.2 °C; in [4], 91.2 °C. In addition, the IC50 in series [5] is > 10 µM; in [6] it was > 10 µM; in [8], 180 nM; in series [7], 0.04 µM.

`CC(C)(C)OC(=O)NCC[C@@H]1NC(=O)c2coc(n2)-c2coc(n2)-c2cccc(c2)-c2cccc(c2)-c2nc(co2)-c2nc(co2)CNC1=O`: the T in series [1] came to 86.5 °C; in series [2] it was 78.3 °C; in [3], 64.2 °C; in series [4] it was 57.7 °C. The IC50 in [5] was 6 µM; in series [6], > 10 µM; in series [8], 3500 nM; in [7], > 10 µM.

On to `CC(C)[C@@H]1NC(=O)c2coc(n2)-c2coc(n2)-c2coc(n2)[C@H](C(C)C)NC(=O)c2coc(n2)-c2coc(n2)-c2coc1n2` [HEXAOXAZOLE DIVALINE], for which the IC50 was 0.5 µM in series [5], > 10 µM in series [6], 410 nM in series [8] and 0.3 µM in series [7].
